Experimental data published in PMC4161670 (Molecular Psychiatry, 2014).
Bridge positions count the residues as written; N and C are the ends. Ends that are not written are not given here.

Tests used:
recombinant BACE1 = recombinant BACE1 (Homo sapiens, UniProt P56817); assay: In vitro BACE1 activity assay; format: biochemical
Tg2576 mice = assay: APP processing in brain; format: in vivo, mouse; settings: Tg2576, chronic treatment, western blot 6E10, n = 6 per group
Procedure, shortened: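 Tg2576 females, 9 months old, given test compound at 200 μg kg−1 i.p. or PBS once daily for 10 weeks; n=6 per group for blots. Brain proteins were fractionated into TBS-soluble, TBS-X and formic acid fractions. Reduced SDS-PAGE and western blot used human APP-specific 6E10. Full-length APP and C99 were quantitated from the TBS-X fraction and sAPP from the TBS-soluble fraction. Mean±s.e.; t-tests.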

[1] = cited from earlier work
5XFAD mice = assay: Serum Aβ after a single injection; format: in vivo, mouse
Procedure, shortened: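 Female 5XFAD mice got a single i.p. injection of test compound or PBS. Serum was drawn before and after injection. Aβ1–42 was measured by sandwich ELISA: 21F12 capture, biotinylated N-terminal detection, streptavidin-alkaline phosphatase and a fluorescent substrate. Samples were diluted twofold to fivefold. Lowest detection level was 1.6 pg ml−1, from a standard curve.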

Dutch APP mice = assay: Serum Aβ after a single injection; format: in vivo, mouse; settings: single i.p. 200 μg kg^-1
[2] = cited from earlier work; remark: listed apart in the source

recombinant BACE1, sequence (P56817 46-501, species assumed): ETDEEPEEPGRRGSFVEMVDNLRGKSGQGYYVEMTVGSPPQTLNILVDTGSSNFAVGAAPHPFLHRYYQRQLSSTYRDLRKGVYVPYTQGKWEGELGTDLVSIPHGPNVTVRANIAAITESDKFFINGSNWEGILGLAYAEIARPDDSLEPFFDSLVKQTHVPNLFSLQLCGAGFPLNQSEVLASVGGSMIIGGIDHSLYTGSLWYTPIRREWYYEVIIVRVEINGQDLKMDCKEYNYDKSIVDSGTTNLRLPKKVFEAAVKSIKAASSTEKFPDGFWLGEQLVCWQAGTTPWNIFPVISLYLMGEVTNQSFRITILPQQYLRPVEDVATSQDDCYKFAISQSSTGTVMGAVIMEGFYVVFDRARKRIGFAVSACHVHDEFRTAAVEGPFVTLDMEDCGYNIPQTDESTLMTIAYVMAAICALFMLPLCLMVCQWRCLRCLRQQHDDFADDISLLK

| inhibition of BACE1 activity (recombinant BACE1; purified BACE1, dose-dependent, concentration not given) [%] | Substance | ability to inhibit BACE1 activity (in words) (recombinant BACE1; purified BACE1, same assay as amylin) | level of APP fragment C99 in brain versus controls (in words) (Tg2576 mice) | aggregation (in words) [1] | change of serum Aβ after i.c.v. versus i.p. injection (in words) (5XFAD mice; single i.c.v. 200 μg kg^-1 vs single i.p. 200 μg kg^-1, P=0.03) | change of serum Aβ1-42 and Aβ1-40 after one injection (in words) (5XFAD mice; single i.p. 200 μg kg^-1) | dose dependence of serum Aβ1-42 change after challenge (in words) (5XFAD mice; single i.p. challenge, Figure 3e) | change of serum Aβ1-40 and Aβ1-42 after one injection (in words) (Dutch APP mice) | passage of the blood-brain barrier (in words) [2] |
| --- | --- | --- | --- | --- | --- | --- | --- | --- | --- |
| – | Pramlintide (KCNTATCATQRLANFLVHSSNNFGPILPPTNVGSNTY-NH2; disulfide 2-7; chains of the INN, looked up) | little or no ability to inhibit BACE1 activity | did not reduce C99 levels | does not form aggregates | – | – | – | – | – |
| 70 | Amylin (KCNTATCATQRLANFLVHSSNNFGAILSSTNVGSNTY; not fully specified (C-terminus, bridges); cysteine pairing not given here; UniProt P10997 34-70, looked up) | – | lower levels of the APP processing fragments C99 | – | much greater surge of Aβ in serum than a peripheral i.p. injection | increased level of Aβ1–42 but not of Aβ1–40 in serum | dose dependent | provoked a surge of Aβ1–40 but not of Aβ1–42 in the blood | passes through the blood–brain barrier (BBB) easily |
